For assay [1], the system named is Escherichia coli. The assay is described as follows: Antibacterial activity against Escherichia coli NCTC 12923 assessed as bacterial growth inhibition incubated for overnight by microbroth dilution method. Type of assay: functional. The method in brief: (§1)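 Broth microdilution in Tryptic Soy Broth. DMSO stocks were diluted in TSB as 2-fold series. Overnight TSB cultures were back-diluted to OD 0.01 and mixed 1:1 with compound. Incubation was overnight at 37 °C. MIC was the lowest concentration without visible growth (<0.1 OD600). DMSO vehicle was checked at equivalent concentrations.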

In assay [2] the test system is Pseudomonas aeruginosa. Put plainly: Antibacterial activity against Pseudomonas aeruginosa NCTC 13437 assessed as bacterial growth inhibition incubated for overnight by microbroth dilution method. Type of assay: functional. The method in brief:
as §1

Assay [3] concerns Acinetobacter baumannii. The assay is described as follows: Antibacterial activity against Acinetobacter baumannii AYE assessed as bacterial growth inhibition incubated for overnight by microbroth dilution method. It counts as functional. In outline: as §1
In general terms: Dilution methods test growth across graded concentrations, often in twofold steps.

Assay [4] deals with Klebsiella pneumoniae. Put plainly: Antibacterial activity against ESBL Klebsiella pneumoniae NCTC 13368 assessed as bacterial growth inhibition incubated for overnight by microbroth dilution method.
Assay [5] concerns Acinetobacter baumannii. The assay is described as follows: Antibacterial activity against Acinetobacter baumannii ATCC 17978 assessed as bacterial growth inhibition incubated for overnight by microbroth dilution method. It counts as functional. In outline: as §1
In assay [6] the test system is Pseudomonas aeruginosa. The assay is described as follows: Antibacterial activity against Pseudomonas aeruginosa PAO1 assessed as bacterial growth inhibition incubated for overnight by microbroth dilution method. It counts as functional. In outline: as §1
Assay [7] concerns Klebsiella pneumoniae. Put plainly: Antibacterial activity against Klebsiella pneumoniae M6 assessed as bacterial growth inhibition incubated for overnight by microbroth dilution method.
The subject of assay [8] is Acinetobacter baumannii. Put plainly: Synergistic antibacterial activity against Acinetobacter baumannii ATCC 17978 assessed as rifampicin MIC at <=0.25 times MIC incubated for overnight by microbroth dilution checkerboard assay. It counts as functional. In outline: (§2)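 Checkerboard microdilution under MIC conditions (TSB, overnight, 37 °C). Two-fold series of each agent were combined on one plate before bacteria were added, and single-agent MICs were measured on the same plate. FIC = sum of combination MIC/alone MIC for each agent, taken from the most synergistic well. Three independent repeats, mean ± SD. ≤0.5 was taken as strong synergy and 0.5–<1 as weak.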

Assay [9] concerns Acinetobacter baumannii. The assay is described as follows: Synergistic antibacterial activity against Acinetobacter baumannii AYE assessed as rifampicin MIC at <=0.25 times MIC incubated for overnight by microbroth dilution checkerboard assay. It counts as functional. The method in brief: as §2
The test system of assay [10] is Acinetobacter baumannii. The assay is described as follows: Synergistic antibacterial activity against Acinetobacter baumannii ATCC 17978 assessed as fold change in rifampicin MIC at <=0.25 times MIC incubated for overnight by microbroth dilution checkerboard assay relative to rifampicin alone. It counts as functional. The method in brief:
as §2

For assay [11], the system named is Klebsiella pneumoniae. Put plainly: Synergistic antibacterial activity against Klebsiella pneumoniae NCTC 13368 assessed as rifampicin MIC at <=0.25 times MIC incubated for overnight by microbroth dilution checkerboard assay. It counts as functional. In outline: as §2
Assay [12] relates to Pseudomonas aeruginosa. The assay is described as follows: Synergistic antibacterial activity against Pseudomonas aeruginosa PAO1 assessed as rifampicin MIC at <=0.25 times MIC incubated for overnight by microbroth dilution checkerboard assay. It counts as functional. The method in brief: (§3)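 Checkerboard microdilution in Tryptic Soy Broth, run like the MIC assay. Overnight TSB cultures were back-diluted to OD 0.01 and added 1:1 to the combined two-fold series of both agents, then incubated overnight at 37 °C. Growth/no-growth was called at <0.1 OD600. MICs alone were read on the same plates. FIC index came from the most synergistic well; three independent repeats, mean ± SD.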

Assay [13] concerns Acinetobacter baumannii. The assay is described as follows: Synergistic antibacterial activity against Acinetobacter baumannii AYE assessed as fold change in rifampicin MIC at <=0.25 times MIC incubated for overnight by microbroth dilution checkerboard assay relative to rifampicin alone. It counts as functional. In outline: as §2
Assay [14] concerns Klebsiella pneumoniae. The assay is described as follows: Synergistic antibacterial activity against Klebsiella pneumoniae NCTC 13368 assessed as fold change in rifampicin MIC at <=0.25 times MIC incubated for overnight by microbroth dilution checkerboard assay relative to rifampicin alone. Type of assay: functional. The method in brief:
(§4)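 Checkerboard run under the MIC conditions (TSB, overnight, 37 °C). Antibiotic and lipoguanidine 2-fold series were combined on one plate before bacteria were added. Growth/no-growth was scored as for the MIC (<0.1 OD600). Single-agent MICs were measured on the same plates. Three independent repeats were done.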

For assay [15], the system named is Pseudomonas aeruginosa. Put plainly: Synergistic antibacterial activity against Pseudomonas aeruginosa NCTC 13437 assessed as rifampicin MIC at <=0.25 times MIC incubated for overnight by microbroth dilution checkerboard assay. Type of assay: functional. In outline: as §3
For assay [16], the system named is Escherichia coli. The assay is described as follows: Synergistic antibacterial activity against Escherichia coli NCTC 12923 assessed as fold change in rifampicin MIC at <=0.25 times MIC incubated for overnight by microbroth dilution checkerboard assay relative to rifampicin alone. It counts as functional. The method in brief:
as §2

Assay [17] relates to Pseudomonas aeruginosa. The assay is described as follows: Synergistic antibacterial activity against Pseudomonas aeruginosa NCTC 13437 assessed as fold change in rifampicin MIC at <=0.25 times MIC incubated for overnight by microbroth dilution checkerboard assay relative to rifampicin alone. It counts as functional. In outline:
as §3

Assay [18] relates to Escherichia coli. Put plainly: Synergistic antibacterial activity against Escherichia coli NCTC 12923 assessed as rifampicin MIC at <=0.25 times MIC incubated for overnight by microbroth dilution checkerboard assay. It counts as functional. In outline: as §2
The subject of assay [19] is Klebsiella pneumoniae. Put plainly: Synergistic antibacterial activity against […] Klebsiella pneumoniae M6 assessed as rifampicin MIC at <=0.25 times MIC incubated for overnight by microbroth dilution checkerboard assay. It counts as functional. In outline: as §4
The test system of assay [20] is Pseudomonas aeruginosa. Put plainly: Synergistic antibacterial activity against Pseudomonas aeruginosa PAO1 assessed as fold change in rifampicin MIC at <=0.25 times MIC incubated for overnight by microbroth dilution checkerboard assay relative to rifampicin alone. It counts as functional. The method in brief: as §3

≈ marks a conversion by molar mass, not a printed value.

What is called MIC is the lowest concentration found to suppress growth.

`CO[C@@H]1[C@@H](OC(N)=O)[C@@H](O)[C@H](Oc2ccc3c(O)c(NC(=O)c4ccc(O)c(CC=C(C)C)c4)c(=O)oc3c2C)OC1(C)C` [NOVOBIOCIN]: the MIC is above 128 µg/mL in the assay on Escherichia coli [1]; above 128 µg/mL with Pseudomonas aeruginosa [2]; 8 µg/mL (≈ 13.1 µM) in the assay on Acinetobacter baumannii [3]; above 128 µg/mL in the assay with Klebsiella pneumoniae [4]; 8 µg/mL (≈ 13.1 µM) with Acinetobacter baumannii [5]; above 128 µg/mL in the assay with Pseudomonas aeruginosa [6]. For the same molecule, the MIC with Klebsiella pneumoniae [7] was above 128 µg/mL.

As to `CCCCCCCCCCCCCCCCCCNC(=O)NCCCCN`, the MIC was determined as 2 µg/mL in the assay with Acinetobacter baumannii [8]; 0.5 µg/mL in the assay with Acinetobacter baumannii [9]; 32 µg/mL in the assay on Klebsiella pneumoniae [11]; 16 µg/mL in the assay with Pseudomonas aeruginosa [12]; 16 µg/mL in the assay on Pseudomonas aeruginosa [15]; 16 µg/mL in the assay with Escherichia coli [18]. Moreover, the MIC with Klebsiella pneumoniae [19] was determined as 16 µg/mL. Further, the “fold change (FC)” value with Acinetobacter baumannii [10], in the assay with Acinetobacter baumannii [13], with Klebsiella pneumoniae [14], in the assay with Escherichia coli [16], in the assay on Pseudomonas aeruginosa [17] and with Pseudomonas aeruginosa [20] was 0 throughout.

Consider `CO[C@H]1/C=C/O[C@@]2(C)Oc3c(C)c(O)c4c(O)c(c(/C=N/N5CCN(C)CC5)c(O)c4c3C2=O)NC(=O)/C(C)=C\C=C\[C@H](C)[C@H](O)[C@@H](C)[C@@H](O)[C@@H](C)[C@H](OC(C)=O)[C@@H]1C` [RIFAMPIN], for which the MIC amounted to 16 µg/mL (≈ 19.4 µM) in the assay with Escherichia coli [1]; 32 µg/mL (≈ 38.9 µM) with Pseudomonas aeruginosa [2]; 16 µg/mL (≈ 19.4 µM) in the assay on Acinetobacter baumannii [3]; 32 µg/mL (≈ 38.9 µM) with Klebsiella pneumoniae [4]; 4 µg/mL (≈ 4.86 µM) in the assay with Acinetobacter baumannii [5]; 32 µg/mL (≈ 38.9 µM) in the assay with Pseudomonas aeruginosa [6]. Besides, the MIC with Klebsiella pneumoniae [7] worked out at 32 µg/mL (≈ 38.9 µM).

Regarding `CCCCCCCCCCNC(=N)NCCCCN(C)C`, the MIC with Acinetobacter baumannii [8] is at most 0.125 µg/mL; with Acinetobacter baumannii [9] it was at most 0.125 µg/mL; in the assay on Klebsiella pneumoniae [11], 1 µg/mL; in the assay on Pseudomonas aeruginosa [12], 0.5 µg/mL; with Pseudomonas aeruginosa [15], 0.5 µg/mL; with Escherichia coli [18], at most 0.125 µg/mL. The MIC in the assay on Klebsiella pneumoniae [19] is at most 0.125 µg/mL. Besides, the “fold change (FC)” value in the assay with Acinetobacter baumannii [10], in the assay on Acinetobacter baumannii [13], with Klebsiella pneumoniae [14], with Escherichia coli [16], in the assay with Pseudomonas aeruginosa [17] and with Pseudomonas aeruginosa [20] was “>=4” throughout.

Regarding `CCCCCCCC/C=C\CCCCCCCC(=O)NCCCCN`, the minimum inhibitory concentration (MIC) with Acinetobacter baumannii [8] was determined as 4 µg/mL; with Acinetobacter baumannii [9] it was 16 µg/mL; with Klebsiella pneumoniae [11], 32 µg/mL; in the assay on Pseudomonas aeruginosa [12] it was 64 µg/mL; in the assay with Pseudomonas aeruginosa [15], 64 µg/mL; in the assay with Escherichia coli [18], 32 µg/mL. Further, the MIC with Klebsiella pneumoniae [19] was 64 µg/mL. Moreover, the “fold change (FC)” value with Acinetobacter baumannii [10], in the assay with Acinetobacter baumannii [13], in the assay with Klebsiella pneumoniae [14], with Escherichia coli [16], with Pseudomonas aeruginosa [17] and with Pseudomonas aeruginosa [20] was 0 throughout.

For the molecule `CCCCCCCCCCNC(=N)NCCCCN1CCCC1`, the MIC in the assay on Acinetobacter baumannii [8] was at most 0.125 µg/mL; in the assay on Acinetobacter baumannii [9], at most 0.125 µg/mL; with Klebsiella pneumoniae [11] it was 0.5 µg/mL; with Pseudomonas aeruginosa [12], 0.5 µg/mL; in the assay with Pseudomonas aeruginosa [15], 2 µg/mL; in the assay on Escherichia coli [18] it was at most 0.125 µg/mL. In the assay on Klebsiella pneumoniae [19], the MIC was at most 0.125 µg/mL. In addition, the “fold change (FC)” value in the assay with Acinetobacter baumannii [10], in the assay with Acinetobacter baumannii [13], in the assay with Klebsiella pneumoniae [14], in the assay on Escherichia coli [16], in the assay on Pseudomonas aeruginosa [17] and in the assay on Pseudomonas aeruginosa [20] was “>=4” each time.

For the origin of these results see ChEMBL document CHEMBL5357066, “Development of Novel Membrane Disrupting Lipoguanidine Compounds Sensitizing Gram-Negative Bacteria to Antibiotics” (ACS Med Chem Lett, 2024).
